ChEMBL document CHEMBL3272070, “Cycloalkanoindoles. 1. Syntheses and antiinflammatory actions of some acidic tetrahydrocarbazoles, cyclopentindoles, and cycloheptindoles” (J Med Chem, 1976)
Active and inactive are the calls of the source. The rule behind the calls is not given here.

Assays:
[1] = test system: Rattus norvegicus; assay: Acute antiinflammatory activity in po dosed rat assessed as inhibition of carrageenan-induced paw edema; assay type: functional
[2] = test system: Rattus norvegicus; assay: Chronic antiinflammatory activity against adjuvant-induced arthritis in po dosed rat assessed as decrease in volume of paw administered for 9 days starting 14 days after adjuvant injection and continued until day 22 by therapeutic test; assay type: functional
Method in brief: (§1)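 Adjuvant arthritis was induced in groups of six rats by injecting Mycobacterium butyricum in mineral oil into the left hind foot pad. Oral dosing ran from day 14 to day 22 (nine doses). Injected-paw volume was measured by mercury displacement, and a decrease of ≥0.5 ml counted as a therapeutic effect. ED50 was derived by probit analysis of responder counts. The maximum screening dose was 100 mg/kg.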

[3] = test system: Rattus norvegicus; assay: Ulcerogenicity in po dosed 24-hrs starved Charles-River rat assessed as lesions on stomach administered as single dose measured after 18 hrs; assay type: toxicity, organism-based; conditions: in vivo
Method in brief: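 Male Charles River rats were starved 24 h and given a single oral dose. After 18 h they were killed by ether inhalation and their stomachs examined for lesions (erosion or ulcer). UD50, the dose producing lesions in 50% of rats, was derived by probit analysis.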

[4] = species on record: Rattus norvegicus; assay: Ratio of ED50 for ulcerogenicity in 24-hrs starved Charles-River rat to ED50 for chronic antiinflammatory activity against adjuvant-induced arthritis in rat
Method in brief: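 Ratio of ulcerogenic UD50 to therapeutic ED50. UD50: single oral dose in 24 h-starved male Charles River rats, stomach lesions scored at 18 h. Therapeutic ED50: adjuvant-arthritic rats dosed orally days 14–22, with a ≥0.5 ml decrease in paw volume as the response. Both values were derived by probit analysis.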

[5] = test system: Rattus norvegicus; assay: Chronic antiinflammatory activity against adjuvant-induced arthritis in rat assessed as decrease in volume of paw at 100 mg/kg, po administered for 9 days starting 14 days after adjuvant injection and continued until day 22 by therapeutic test; assay type: functional, organism-based; design: dose 100 mg/kg; method in brief: as §1
[6] = test system: Rattus norvegicus; assay: Ratio of ED50 for acute antiinflammatory activity against carrageenan-induced paw edema in rat to ED50 for chronic antiinflammatory activity against adjuvant-induced arthritis in rat
[7] = test system: Rattus norvegicus; assay: Chronic antiinflammatory activity against adjuvant-induced arthritis in rat assessed as decrease in volume of paw at 10 mg/kg, po administered for 9 days starting 14 days after adjuvant injection and continued until day 22 by therapeutic test; assay type: functional, organism-based; design: dose 10 mg/kg; method in brief: as §1
[8] = test system: Rattus norvegicus; assay: Chronic antiinflammatory activity against adjuvant-induced arthritis in rat assessed as decrease in volume of paw at 25 mg/kg, po administered for 9 days starting 14 days after adjuvant injection and continued until day 22 by therapeutic test; assay type: functional, organism-based; design: dose 25 mg/kg; method in brief: as §1

`CCCC1(CC(=O)O)OCCc2c1[nH]c1ccccc21` (stereo not drawn) [PRODOLIC ACID] gave an ED50 [1] of 89.9 mg/kg, an ED50 [2] of 9 mg/kg and an ED50 [3] of 678 mg/kg. The “Ratio ED50” value [4] was 75.

For `CCCCC1C(=O)N(c2ccccc2)N(c2ccccc2)C1=O` [PHENYLBUTAZONE], the ED50 [2] was 5.4 mg/kg and the ED50 [3] was 100 mg/kg.

In the case of `COc1ccc2[nH]c3c(c2c1)CCC(C(=O)O)C3` (stereo not drawn), the ED50 [1] is reported as 12.7 mg/kg and the ED50 [2] is reported as 20 mg/kg.

Molecule `CCC1(CC(=O)O)CCc2c1[nH]c1ccccc21` (stereo not drawn) has an ED50 [2] of 100 mg/kg.

In the case of `O=C(O)CC1CCCc2c1[nH]c1ccccc21` (stereo not drawn), the Activity [5] is reported as “inactive”.

In the case of `CCCc1cccc2c3c([nH]c12)C(CC)(CC(=O)O)CCC3` (stereo not drawn), the ED50 [1] is reported as 10.5 mg/kg, the Ratio [6] is reported as 10 and the ED50 [2] is reported as 1.1 mg/kg. For the same molecule, the ED50 [3] was 24 mg/kg and the “Ratio ED50” value [4] was 24.

Molecule `CCc1cccc2c3c([nH]c12)C(CC)(CC(=O)O)CCC3` (stereo not drawn) has an ED50 [2] of 1.9 mg/kg.

With `CCc1cccc2c3c([nH]c12)C(C)(CC(=O)O)CCCC3` (stereo not drawn) the Activity [7] was “inactive”.

`CC1(CC(=O)O)CCCc2c1[nH]c1ccccc21` (stereo not drawn) was tested, and the Activity [5] was “inactive”.

For `CCc1cccc2c3c([nH]c12)C(CC)(CC(=O)O)OCC3` (stereo not drawn) [ETODOLAC], the ED50 [1] was 10.2 mg/kg, the ED50 [2] was 0.7 mg/kg and the ED50 [3] was 60 mg/kg. The “Ratio ED50” value [4] was 85.

`CCC1(CC(=O)O)CCCc2c1[nH]c1c(C(C)C)cccc21` (stereo not drawn) showed an ED50 [2] of 5.4 mg/kg.

`CCCCc1cccc2c3c([nH]c12)C(CC)(CC(=O)O)CCC3` (stereo not drawn) gave an ED50 [2] of 4.2 mg/kg.

`CC1(CC(=O)O)CCc2c1[nH]c1ccccc21` (stereo not drawn) was tested, and the Activity [8] was “inactive”.

In the case of `CCc1cccc2c3c([nH]c12)C(C)(CC(=O)O)CC3` (stereo not drawn), the ED50 [2] is reported as > 50 mg/kg.

With `CCC1(CC(=O)O)CCCc2c1[nH]c1ccc(OC)cc21` (stereo not drawn) the Activity [8] was “inactive”.

With `O=C(O)C1CCc2c([nH]c3ccccc23)C1` (stereo not drawn) the Activity [5] was “inactive”.

In the case of `COc1ccc2cc([C@H](C)C(=O)O)ccc2c1` [NAPROXEN], the ED50 [2] is reported as 2.1 mg/kg, the ED50 [3] is reported as 28 mg/kg and the “Ratio ED50” value [4] is reported as 13.

For `COc1ccc2c(c1)c(CC(=O)O)c(C)n2C(=O)c1ccc(Cl)cc1` [INDOMETHACIN], the ED50 [2] was 0.2 mg/kg.

For `CCc1cccc2c3c([nH]c12)C(CC)(CC(=O)O)CC3` (stereo not drawn), the ED50 [2] was 6.2 mg/kg.

`O=C(O)C1CCc2c([nH]c3ccc(Cl)cc23)C1` (stereo not drawn) showed an ED50 [1] of 10.2 mg/kg and an ED50 [2] of 21.3 mg/kg.

For `CCCC1(CC(=O)O)CCCc2c1[nH]c1ccccc21` (stereo not drawn), the ED50 [2] was 20 mg/kg.

`CCC1(CC(=O)O)CCCc2c1[nH]c1ccccc21` (stereo not drawn) was tested, and the ED50 [2] was 3.3 mg/kg.

For `CCc1cccc2c3c([nH]c12)C(CC)(CC(=O)O)CCCC3` (stereo not drawn), the ED50 [2] was > 50 mg/kg.
